Laboratory results reported in ChEMBL document CHEMBL1135464, “3-Aryl-2-quinolone derivatives: synthesis and characterization of in vitro and in vivo antitumor effects with emphasis on a new therapeutical target connected with cell migration” (J Med Chem, 2002).

Experiments:
A-427 [1] = assay: Cytotoxicity against A-427 nonsmall lung cell line using MTT colorimetric assay; type: functional, cell-based; settings: Homo sapiens
Procedure, shortened: (§1)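 Human tumour lines from ATCC were grown at 37 °C in sealed dishes in MEM with 5% FCS. Cells were seeded at 40000 cells/mL in 96-well plates and left 24 h to plate. Each drug was then tested at six concentrations from 10^-5 to 10^-9 M. Growth was read by colorimetric MTT assay.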

A549 [2] = assay: Cytotoxicity against A549 nonsmall lung cell line using MTT colorimetric assay; type: functional, cell-based; settings: Homo sapiens; procedure, shortened: as §1
A 172 [3] = assay: Cytotoxicity against A-172 glioblastomas using MTT colorimetric assay; type: functional, cell-based; settings: Homo sapiens; procedure, shortened: as §1
[4] = Evaluated in vivo for maximum tolerated dose and found to be nontoxic; type: ADME, organism-based
HCT-15 [5] = assay: Cytotoxicity against HCT-15 colon cell line using MTT colorimetric assay; type: functional, cell-based; settings: Homo sapiens; procedure, shortened: as §1
J82 [6] = assay: Cytotoxicity against J82 bladder cell lines using MTT colorimetric assay; type: functional, cell-based; settings: Homo sapiens; procedure, shortened: as §1
LoVo [7] = assay: Cytotoxicity measured on LoVo colon cell line using MTT colorimetric assay; type: functional, cell-based; settings: Homo sapiens; procedure, shortened: as §1
MCF7 [8] = assay: Cytotoxicity against Breast cancer cell line MCF-7 using MTT colorimetric assay at 1x 10 E-5; type: functional, cell-based; settings: Homo sapiens; procedure, shortened: as §1
PC-3 [9] = assay: Cytotoxicity against prostate cell line PC-3 using MTT colorimetric assay; type: functional, cell-based; settings: Homo sapiens; procedure, shortened: as §1
T47D [10] = assay: Cytotoxicity against Breast cancer cell line T-47D using MTT colorimetric assay; type: functional, cell-based; settings: Homo sapiens; procedure, shortened: as §1
T-24 [11] = assay: Cytotoxicity against T24 bladder cell lines using MTT colorimetric assay; type: functional, cell-based; settings: Homo sapiens; procedure, shortened: as §1
U373 MG [12] = assay: Cytotoxicity against U-373 MG glioblastomas using MTT colorimetric assay; type: functional, cell-based, U-373MG ATCC; settings: Homo sapiens; procedure, shortened: as §1
U-87 MG [13] = assay: Cytotoxicity against U-87 MG glioblastomas using MTT colorimetric assay; type: functional, cell-based, U-87MG ATCC; settings: Homo sapiens; procedure, shortened: as §1
Mus musculus [14] = assay: Evaluated in vivo for maximum tolerated dose (MTD/16) using MXT mouse mammary adenocarcinoma model ( ineffective); type: ADME, organism-based
Procedure, shortened: (§2)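 MXT-HS hormone-sensitive mammary adenocarcinoma maintained by monthly s.c. transplantation in 6-week-old female B6D2F1 mice. Doses are set as fractions of the MTD. Drugs given i.p.; ETO and DOX 9 times, the quinolone 20 times. Nine mice per group. Tumor area (mm2) is the product of the two largest perpendicular caliper diameters, measured weekly. Mean ± SEM; Mann-Whitney test.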

Mus musculus [15] = assay: Evaluated in vivo for maximum tolerated dose (MTD/8) using MXT mouse mammary adenocarcinoma model
Mus musculus [16] = assay: Evaluated in vivo for maximum tolerated dose (MTD/4) using MXT mouse mammary adenocarcinoma model
Mus musculus [17] = assay: Evaluated in vivo for maximum tolerated dose (MTD/2) using MXT mouse mammary adenocarcinoma model ( highly toxic)
Mus musculus [18] = assay: Evaluated in vivo for maximum tolerated dose (MTD/8) using MXT mouse mammary adenocarcinoma model; type: functional; procedure, shortened: as §2
Mus musculus [19] = assay: Evaluated in vivo for maximum tolerated dose (MTD16) using MXT mouse mammary adenocarcinoma model; type: functional; procedure, shortened: as §2
Mus musculus [20] = assay: Evaluated in vivo for maximum tolerated dose (MTD/2) using MXT mouse mammary adenocarcinoma model; type: functional; procedure, shortened: as §2
Mus musculus [21] = assay: Evaluated in vivo for maximum tolerated dose (MTD/4) using MXT mouse mammary adenocarcinoma model; type: functional; procedure, shortened: as §2
A-427 [22] = assay: Cytotoxicity against A-427 nonsmall lung cell line using MTT colorimetric assay; NE is no effect at 1x 10 E-5; type: functional, cell-based, Homo sapiens; procedure, shortened: as §1
A 172 [23] = assay: Cytotoxicity against A-172 glioblastomas using MTT colorimetric assay; NE is no effect at 1x 10 E-5; type: functional, cell-based, Homo sapiens; procedure, shortened: as §1
HCT-15 [24] = assay: Cytotoxicity against HCT-15 colon cell line using MTT colorimetric assay a; NE is no effect at 1x 10 E-5; type: functional, cell-based, Homo sapiens; procedure, shortened: as §1
J82 [25] = assay: Cytotoxicity against J82 bladder cell lines using MTT colorimetric assay; NE is no effect at 1x 10 E-5; type: functional, cell-based, Homo sapiens; procedure, shortened: as §1
LoVo [26] = assay: Cytotoxicity against LoVo colon cell line using MTT colorimetric assay; NE is no effect at 1x 10 E-5; type: functional, cell-based, Homo sapiens; procedure, shortened: as §1
MCF7 [27] = assay: Cytotoxicity against Breast cancer cell line MCF-7 using MTT colorimetric assay; NE is no effect at 1x 10 E-5; type: functional, cell-based, Homo sapiens; procedure, shortened: as §1
PC-3 [28] = assay: Cytotoxicity against prostate cell line PC-3 using MTT colorimetric assay; NE is no effect at 1x 10 E-5; type: functional, cell-based, Homo sapiens; procedure, shortened: as §1
T-24 [29] = assay: Cytotoxicity against T24 bladder cell lines using MTT colorimetric assay; NE is no effect at 1x 10 E-5; type: functional, cell-based, Homo sapiens; procedure, shortened: as §1
U373 MG [30] = assay: Cytotoxicity against U-373 MG glioblastomas using MTT colorimetric assay; NE is no effect at 1x 10 E-5; type: functional, cell-based, Homo sapiens; settings: u-373mg atcc; procedure, shortened: as §1
T47D [31] = assay: Cytotoxicity against Breast cancer cell line T-47D using MTT colorimetric assay at 1x 10 E-5; NE is no effect at 1x 10 E-5; type: functional, cell-based, Homo sapiens; procedure, shortened: as §1
U-87 MG [32] = assay: Cytotoxicity against U-87 MG glioblastomas using MTT colorimetric assay; NE is no effect at 1x 10 E-5; type: functional, cell-based, Homo sapiens; settings: u-87mg atcc; procedure, shortened: as §1
A549 [33] = assay: Cytotoxicity against A549 nonsmall lung cell line using MTT colorimetric assay; NE is no effect at 1x 10 E-5; type: functional, cell-based, Homo sapiens; procedure, shortened: as §1
J82 [34] = assay: Cytotoxicity against J82 bladder cell lines using MTT colorimetric assay at 1x 10 E-5; type: functional, cell-based; settings: Homo sapiens; procedure, shortened: as §1
MCF7 [35] = assay: Cytotoxicity against Breast cancer cell line MCF-7 using MTT colorimetric assay; type: functional, cell-based; settings: Homo sapiens; procedure, shortened: as §1

With `CCN(CC)C(=O)Cn1c(=O)c(-c2ccc(OC)cc2)cc2c(OC)cc(OC)cc21` the IC50 (A-427 [1]) was > 10 µM, the IC50 (A549 [2]) was > 10 µM and the IC50 (A 172 [3]) was > 10 µM. The MTD [4] was 160 mg/kg, the IC50 (HCT-15 [5]) was > 10 µM and the IC50 (J82 [6]) was > 10 µM. The IC50 (LoVo [7]) was > 10 µM, the IC50 (MCF7 [8]) was > 10 µM and the IC50 (PC-3 [9]) was > 10 µM. For the same molecule, the IC50 (T47D [10]) was > 10 µM, the IC50 (T-24 [11]) was > 10 µM and the IC50 (U373 MG [12]) was > 10 µM. For the same molecule, the IC50 (U-87 MG [13]) was > 10 µM.
With `COc1cc([C@@H]2c3cc4c(cc3[C@@H](O[C@@H]3O[C@@H]5CO[C@@H](C)O[C@H]5[C@H](O)[C@H]3O)[C@H]3COC(=O)[C@H]23)OCO4)cc(OC)c1O` [ETOPOSIDE] the MTD/16 (Mus musculus [14]) was 5 mg/kg, the MTD/8 (Mus musculus [15]) was 10 mg/kg and the MTD/4 (Mus musculus [16]) was 20 mg/kg. For the same molecule, the MTD/2 (Mus musculus [17]) was 40 mg/kg.
`COc1cccc2c1C(=O)c1c(O)c3c(c(O)c1C2=O)C[C@@](O)(C(=O)CO)C[C@@H]3O[C@H]1C[C@H](N)[C@H](O)[C@H](C)O1` [DOXORUBICIN] gave an MTD/8 (Mus musculus [18]) of 1.25 mg/kg, an MTD/16 (Mus musculus [19]) of 0.63 mg/kg and an MTD/2 (Mus musculus [20]) of 5 mg/kg. For the same molecule, the MTD/4 (Mus musculus [21]) was 2.5 mg/kg.
With `COc1ccc(-c2cc3c(OC)cc(OC)cc3n(CCC(=O)O)c2=O)cc1` the IC50 (A-427 [22]) was “No effect”, the IC50 (A 172 [23]) was “No effect” and the MTD [4] was 160 mg/kg. For the same molecule, the IC50 (HCT-15 [24]) was “No effect”, the IC50 (J82 [25]) was “No effect” and the IC50 (LoVo [26]) was “No effect”. The IC50 (MCF7 [27]) was “No effect”, the IC50 (PC-3 [28]) was “No effect” and the IC50 (T-24 [29]) was “No effect”. The IC50 (U373 MG [30]) was “No effect”, the IC50 (T47D [31]) was “No effect” and the IC50 (U-87 MG [32]) was “No effect”. For the same molecule, the IC50 (A549 [33]) was “No effect”.
For `COc1ccc(-c2cc3c(OC)cc(OC)cc3n(CCC(=O)OCc3ccccc3)c2=O)cc1`, the IC50 (A-427 [1]) was > 10 µM, the IC50 (A549 [2]) was > 10 µM and the IC50 (A 172 [3]) was > 10 µM. The MTD [4] was 160 mg/kg, the IC50 (HCT-15 [5]) was > 10 µM and the IC50 (J82 [34]) was > 10 µM. For the same molecule, the IC50 (LoVo [7]) was > 10 µM, the IC50 (PC-3 [9]) was > 10 µM and the IC50 (T47D [10]) was > 10 µM. For the same molecule, the IC50 (T-24 [11]) was > 10 µM, the IC50 (U373 MG [12]) was > 10 µM and the IC50 (U-87 MG [13]) was > 10 µM. For the same molecule, the IC50 (MCF7 [35]) was > 10 µM.
